Laboratory results taken from ChEMBL document CHEMBL4765392, “Development of coumarine derivatives as potent anti-filovirus entry inhibitors targeting viral glycoprotein” (Eur J Med Chem, 2020).

Experiments:
[1] = Inhibition of envelope glycoprotein in HIV pseudotyped Zaire Ebolavirus infected in human A549 cells assessed as reduction in virus entry measured after 48 hrs by luciferase reporter gene assay; type: cell-based; settings: A549, 48 h
In short: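 A549 cells (5000/well, seeded 24 h prior) incubated 48 h with 3-fold serial compound dilutions premixed with HIV-backbone luciferase pseudovirions bearing EBOV GP. Entry quantified by luciferase signal, normalized to virus-alone cells. IC50 from logistic regression of dose-response curves.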

[2] = Cytotoxicity against human A549 cells assessed as reduction in cell viability by Celltiter-Glo assay; type: cell-based
In short: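 Low-passage A549 cells seeded at 5000/well 24 h ahead, then exposed for 48 h to 3-fold serial compound dilutions in fresh media without virus. Viability read by CellTiter-Glo luminescence and normalized to medium-only cells. CC50 from logistic regression fit of dose-response curves.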

[3] = tested on: envelope glycoprotein of Zaire Ebolavirus; experiment: Selectivity index, ratio of CC50 for human A549 cells to IC50 for inhibition of envelope glycoprotein in HIV pseudotyped Zaire Ebolavirus infected in human A549 cells assessed as reduction in virus entry; type: toxicity, cell-based; settings: read-out: Ratio CC50/IC50
In short: (§1)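 IC50 wells also got HIV luciferase pseudovirions bearing MARV GP or EBOV GP, read by luciferase. CC50 wells got fresh media, read by CellTiter-Glo. Both values come from logistic dose-response fits, and the index is CC50 divided by IC50.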

[4] = tested on: envelope glycoprotein of Marburgvirus; experiment: Selectivity index, ratio of CC50 for human A549 cells to IC50 for inhibition of envelope glycoprotein in HIV pseudotyped Marburgvirus infected in human A549 cells assessed as reduction in virus entry; type: toxicity, cell-based; settings: read-out: Ratio CC50/IC50; in short: as §1

SMILES | IC50 [1] [µM] | CC50 [2] [µM] | selectivity ratio [3] | selectivity ratio [4]
Cc1c(Cc2ccc(C(C)(C)C)cc2)c(=O)oc2cc(OCC(O)CN3CCC(C(N)=O)CC3)ccc12 (stereo unspecified) | 11.7 | 14.7 | 1.3 | 2.5
Cc1c(Cc2ccc(C(F)(F)F)cc2)c(=O)oc2cc(OCC(O)CN3CCC(C(N)=O)CC3)ccc12 (stereo unspecified) | 1.1 | 89.3 | 78.8 | 83.7
Cc1c(Cc2ccccc2)c(=O)oc2cc(OCC(CN3CCC(C(N)=O)CC3)Oc3ccc(F)cc3)ccc12 (stereo unspecified) | 10.4 | 66.4 | 6.4 | 5.5
Cc1c(Cc2ccc(OC(F)(F)F)cc2)c(=O)oc2cc(OCC(O)CNc3nccs3)ccc12 (stereo unspecified) | 1.5 | 99 | 66 | 82.5
NC(=O)C1CCN(CC(O)COc2ccc3c(C4CC4)c(Cc4ccccc4)c(=O)oc3c2)CC1 (stereo unspecified) | 9.4 | > 100 | > 10.6 | 15.3
Cc1c(Cc2ccc(-c3ccc(C#N)c(F)c3)cc2)c(=O)oc2cc(OCC(O)CN3CCC(C(N)=O)CC3)ccc12 (stereo unspecified) | 3.5 | 29.1 | 8.2 | 12.8
Cc1c(Cc2ccc(F)cc2)c(=O)oc2cc(OCC(O)CN3CCC(C(N)=O)CC3)ccc12 (stereo unspecified) | 1.1 | 89.3 | 78.8 | 83.7
Cc1c(Cc2cccc(F)c2)c(=O)oc2cc(OCC(O)CN3CCC(C(N)=O)CC3)ccc12 (stereo unspecified) | 1.6 | 53.3 | 34 | 22.5
Cc1c(Cc2ccccc2)c(=O)oc2cc(OCC(O)CNCc3cccs3)ccc12 (stereo unspecified) | 3.5 | 87.3 | 24.9 | 24.9
Cc1c(Cc2ccccc2)c(=O)oc2cc(OCC(O)CNc3cc([N+](=O)[O-])ccc3O)ccc12 (stereo unspecified) | 81.3 | > 100 | 12 | 1
Cc1c(Cc2ccccc2)c(=O)oc2cc(OCC(O)CN3CCC(C(N)=O)CC3)ccc12 (stereo unspecified) | 3.4 | > 100 | > 29.4 | 3.4
NC(=O)C1CCN(CC(O)COc2ccc3c(-c4ccccc4)c(Cc4ccccc4)c(=O)oc3c2)CC1 (stereo unspecified) | 2.9 | 25.2 | 8.6 | 11.6
Cc1c(Cc2ccc(OC(F)(F)F)cc2)c(=O)oc2cc(OC[C@H](O)CN3CCC(C(N)=O)CC3)ccc12 | 0.9 | 52 | 55.7 | 36.3
Cc1c(Cc2ccccc2)c(=O)oc2cc(OCCCNc3nccs3)ccc12 | 18 | 50.1 | 2.8 | 3.1
Cc1c(Cc2ccc(-c3ccc(Cl)cc3)cc2)c(=O)oc2cc(OCC(O)CN3CCC(C(N)=O)CC3)ccc12 (stereo unspecified) | 1.4 | 32.9 | 22.9 | 31.8
Cc1cc(=O)oc2cc(OCC(O)CN3CCC(C(N)=O)CC3)ccc12 (stereo unspecified) | 9.3 | > 100 | > 10.8 | 12
Cc1c(Cc2ccc(-c3ccc(F)cc3)cc2)c(=O)oc2cc(OCC(O)CN3CCC(C(N)=O)CC3)ccc12 (stereo unspecified) | 1.5 | 19.3 | 13.1 | 18.1
Cc1c(Cc2ccc(-c3ccccc3C#N)cc2)c(=O)oc2cc(OCC(O)CN3CCC(C(N)=O)CC3)ccc12 (stereo unspecified) | 1.8 | 33.2 | 17.5 | 18.2
Cc1c(Cc2ccccc2)c(=O)oc2cc(OCC(O)CNn3ccnn3)ccc12 (stereo unspecified) | > 100 | > 100 |  | 1
Cc1c(Cc2ccc(-c3ccc(C=O)c(F)c3)cc2)c(=O)oc2cc(OCC(O)CN3CCC(C(N)=O)CC3)ccc12 (stereo unspecified) | 10.9 | 62.4 | 5.7 | 11.9
Cc1c(Cc2ccccc2)c(=O)oc2cc(OCC(O)CNCCc3ccncc3)ccc12 (stereo unspecified) | 0.9 | > 100 | > 111 | 36.6
Cc1noc(C)c1-c1ccc(Cc2c(C)c3ccc(OCC(O)CN4CCC(C(N)=O)CC4)cc3oc2=O)cc1 (stereo unspecified) | 5.2 | 36.9 | 7.1 | 11.4
Cc1c(Cc2ccc(OC(F)(F)F)cc2)c(=O)oc2cc(OCC(O)CNCCc3ccncc3)ccc12 (stereo unspecified) | 2.2 | 14.3 | 6.6 | 10.7
Cc1c(Cc2cccc3ccccc23)c(=O)oc2cc(OCC(O)CN3CCC(C(N)=O)CC3)ccc12 (stereo unspecified) | 1.5 | 42.4 | 28.5 | 36.6

SMILES | IC50 [1] [µM] | CC50 [2] [µM] | selectivity ratio [3] | selectivity ratio [4]
Cc1c(Cc2ccccc2)c(=O)oc2cc(OCC(O)CNCCCO)ccc12 (stereo unspecified) | 8.9 | 53.4 | 6 | 6.3
Cc1c(Cc2ccc(-c3ccccc3)cc2)c(=O)oc2cc(OCC(O)CN3CCC(C(N)=O)CC3)ccc12 (stereo unspecified) | 0.7 | > 100 | > 143 | 111
COc1ccc(Cc2c(C)c3ccc(OCC(O)CN4CCC(C(N)=O)CC4)cc3oc2=O)c(Br)c1 (stereo unspecified) | 2.5 | 44.4 | 18 | 8.6
Cc1cc(F)ccc1Cc1c(C)c2ccc(OCC(O)CN3CCC(C(N)=O)CC3)cc2oc1=O (stereo unspecified) | 1.2 | > 100 | > 81.1 | 33.3
NC(=O)C1CCN(CC(O)COc2ccc3c(C4CC4)cc(=O)oc3c2)CC1 (stereo unspecified) | 17.7 | > 100 | > 5.7 | 3
Cc1c(Cc2ccccc2)c(=O)oc2cc(OCC(CN3CCC(C(N)=O)CC3)Oc3ccc([N+](=O)[O-])cc3)ccc12 (stereo unspecified) | 16 | 94.8 | 5.9 | 11.5
C#CCNCC(O)COc1ccc2c(C)c(Cc3ccccc3)c(=O)oc2c1 (stereo unspecified) | 5.9 | 95.5 | 16.1 | 17.2
Cc1c(Cc2ccccc2)c(=O)oc2cc(OCC(CN3CCC(C(N)=O)CC3)Oc3ccccc3F)ccc12 (stereo unspecified) | 22.5 | 79.6 | 3.5 | 3.9
Cc1c(Cc2ccc(Br)cc2)c(=O)oc2cc(OCC(O)CN3CCC(C(N)=O)CC3)ccc12 (stereo unspecified) | 0.9 | > 100 | > 111 | 85.7
Cc1c(Cc2ccc(F)cc2F)c(=O)oc2cc(OCC(O)CN3CCC(C(N)=O)CC3)ccc12 (stereo unspecified) | 1.2 | > 100 | > 81.1 | 23.6
Cc1c(Cc2ccccc2)c(=O)oc2cc(OCC(O)CNCCCCCCO)ccc12 (stereo unspecified) | 1 | 40.3 |  | 16.6
Cc1c(Cc2ccccc2)c(=O)oc2cc(OCC(O)CNCc3ccccc3)ccc12 (stereo unspecified) | 1.3 | > 100 | > 75 | 45.5
Cc1c(Cc2ccccc2C(F)(F)F)c(=O)oc2cc(OCC(O)CN3CCC(C(N)=O)CC3)ccc12 (stereo unspecified) | 1.6 | > 100 | > 63.8 | 33
Cc1c(Cc2ccc(-c3ccccc3)cc2)c(=O)oc2cc(OCC(O)CNc3nccs3)ccc12 (stereo unspecified) | 2.7 | 38.1 | 14.1 | 29.3
COC(=O)c1ccc(Cc2c(C)c3ccc(OCC(O)CN4CCC(C(N)=O)CC4)cc3oc2=O)cc1 (stereo unspecified) | 7.5 | > 100 | > 13.3 | 11
Cc1c(Cc2ccccc2)c(=O)oc2cc(OCC(O)CNc3nccs3)ccc12 (stereo unspecified) | 2.1 | 93 | 44.3 | 33.2
Cc1c(Cc2ccccc2)c(=O)oc2cc(OCC(O)CNCC3CC3)ccc12 (stereo unspecified) | 3 | > 100 | > 33.3 | 31.6
Cc1ccc2nc(NCC(O)COc3ccc4c(C)c(Cc5ccccc5)c(=O)oc4c3)sc2c1 (stereo unspecified) | 10.2 | > 100 | > 9.8 | 11.3
COC(CNCCc1ccncc1)COc1ccc2c(C)c(Cc3ccccc3)c(=O)oc2c1 (stereo unspecified) | 2.8 | 16.6 | 5.9 | 9.6
Cc1c(Cc2ccc(OC(F)(F)F)cc2)c(=O)oc2cc(OC[C@@H](O)CN3CCC(C(N)=O)CC3)ccc12 | 0.7 | 64.9 | 92.6 | 46.3
Cc1c(Cc2ccccc2)c(=O)oc2cc(OCC(O)CNc3ccc(Br)cc3)ccc12 (stereo unspecified) | > 100 | > 100 |  | 1
COc1ccccc1-c1ccc(Cc2c(C)c3ccc(OCC(O)CN4CCC(C(N)=O)CC4)cc3oc2=O)cc1 (stereo unspecified) | 1.5 | 91.6 |  | 30
Cc1c(Cc2ccccc2)c(=O)oc2cc(OCC(O)CNc3ccccc3)ccc12 (stereo unspecified) | > 100 | > 100 |  | 1
Cc1c(Cc2ccccc2)c(=O)oc2cc(OCC(O)CNc3nc4ccccc4[nH]3)ccc12 (stereo unspecified) | > 100 | > 100 |  | 1
